ChEMBL document CHEMBL1144696, “Overcoming drug resistance to heme-targeted antimalarials by systematic side chain variation of 7-chloro-4-aminoquinolines” (J Med Chem, 2008)
pIC50: −log10 of the molar value.

What was measured:
Plasmodium falciparum [1] = test: Antiplasmodial activity against chloroquine-sensitive Plasmodium falciparum HB3 after 72 hrs by SYBR green 1 assay; assay type: functional, organism-based; settings: HB3, 72 h
How it was run: (§1)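 P. falciparum growth inhibition measured by SYBR Green I intercalation. Each strain was tested separately. IC50 calculated from triplicate experiments. Values are averages of two separate determinations, each run in triplicate.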

Plasmodium falciparum [2] = test: Antiplasmodial activity against chloroquine-resistant Plasmodium falciparum FCB after 72 hrs by SYBR green 1 assay; assay type: functional, organism-based; how it was run: as §1
Plasmodium falciparum [3] = test: Selectivity for chloroquine-resistant Plasmodium falciparum Dd2 over chloroquine-sensitive Plasmodium falciparum HB3 as IC50 ratio by SYBR green assay; assay type: functional
How it was run: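 Selectivity index is IC50 for Dd2 divided by IC50 for HB3. Both IC50s come from the SYBR Green I assay, averaging two determinations each run in triplicate.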

Plasmodium falciparum [4] = test: Selectivity index for chloroquine-resistant Plasmodium falciparum FCB to chloroquine-sensitive Plasmodium falciparum GCO3 by SYBR green IC50 ratio; assay type: functional
Plasmodium falciparum [5] = test: Antiplasmodial activity against chloroquine-resistant Plasmodium falciparum Dd2 after 72 hrs by SYBR green 1 assay; assay type: functional, organism-based; settings: Dd2, 72 h; how it was run: as §1
Plasmodium falciparum [6] = test: Antiplasmodial activity against chloroquine-sensitive Plasmodium falciparum GCO3 after 72 hrs by SYBR green 1 assay; assay type: functional, organism-based; settings: GCO3, 72 h; how it was run: as §1

In the case of `CC(C)NC1CCC(Nc2ccnc3cc(Cl)ccc23)CC1` (centres undefined), the pIC50 (Plasmodium falciparum [1]) was 7.50, the pIC50 (Plasmodium falciparum [2]) was 7.18 and the “Ratio IC50” value (Plasmodium falciparum [3]) was 2.42. For the same compound, the “Ratio IC50” value (Plasmodium falciparum [4]) was 3.89, the pIC50 (Plasmodium falciparum [5]) was 7.12 and the pIC50 (Plasmodium falciparum [6]) was 7.71.

With `CC(C)N(CCCN(CCCN(C(C)C)C(C)C)c1ccnc2cc(Cl)ccc12)C(C)C` the pIC50 (Plasmodium falciparum [1]) was 7.36, the pIC50 (Plasmodium falciparum [2]) was 6.98 and the “Ratio IC50” value (Plasmodium falciparum [3]) was 2.26. The “Ratio IC50” value (Plasmodium falciparum [4]) was 2.45, the pIC50 (Plasmodium falciparum [5]) was 7.00 and the pIC50 (Plasmodium falciparum [6]) was 7.37.

In the case of `CCN(CC)CCCNCCCCNc1ccnc2cc(Cl)ccc12`, the pIC50 (Plasmodium falciparum [1]) was 7.14, the pIC50 (Plasmodium falciparum [2]) was 6.72 and the “Ratio IC50” value (Plasmodium falciparum [3]) was 2.34. The “Ratio IC50” value (Plasmodium falciparum [4]) was 1.36, the pIC50 (Plasmodium falciparum [5]) was 6.77 and the pIC50 (Plasmodium falciparum [6]) was 6.86.

In the case of `CC(C)NC1CCCC(Nc2ccnc3cc(Cl)ccc23)C1` (centres undefined), the pIC50 (Plasmodium falciparum [1]) was 7.56, the pIC50 (Plasmodium falciparum [2]) was 6.96 and the “Ratio IC50” value (Plasmodium falciparum [3]) was 2.74. The “Ratio IC50” value (Plasmodium falciparum [4]) was 4.21, the pIC50 (Plasmodium falciparum [5]) was 7.12 and the pIC50 (Plasmodium falciparum [6]) was 7.58.

`CCN(CC)CCCN(CC)CCCCCNc1ccnc2cc(Cl)ccc12` was tested, and the pIC50 (Plasmodium falciparum [1]) was 7.80, the pIC50 (Plasmodium falciparum [2]) was 7.18 and the “Ratio IC50” value (Plasmodium falciparum [3]) was 2.76. The “Ratio IC50” value (Plasmodium falciparum [4]) was 1.21, the pIC50 (Plasmodium falciparum [5]) was 7.36 and the pIC50 (Plasmodium falciparum [6]) was 7.26.

In the case of `CCN(CC)CCCN(CCCN(CC)CC)c1ccnc2cc(Cl)ccc12`, the pIC50 (Plasmodium falciparum [1]) was 6.73, the pIC50 (Plasmodium falciparum [2]) was 6.73 and the “Ratio IC50” value (Plasmodium falciparum [3]) was 0.68. The “Ratio IC50” value (Plasmodium falciparum [4]) was 1.92, the pIC50 (Plasmodium falciparum [5]) was 6.89 and the pIC50 (Plasmodium falciparum [6]) was 7.02.

With `CCN(CC)CCCNCCNc1ccnc2cc(Cl)ccc12` the pIC50 (Plasmodium falciparum [1]) was 7.53, the pIC50 (Plasmodium falciparum [2]) was 6.84 and the pIC50 (Plasmodium falciparum [5]) was 6.89. The pIC50 (Plasmodium falciparum [6]) was 6.93.

With `CCN(CC)CCCNCCCCCCNc1ccnc2cc(Cl)ccc12` the pIC50 (Plasmodium falciparum [1]) was 7.08, the pIC50 (Plasmodium falciparum [2]) was 6.67 and the “Ratio IC50” value (Plasmodium falciparum [3]) was 3.25. The “Ratio IC50” value (Plasmodium falciparum [4]) was 1.67, the pIC50 (Plasmodium falciparum [5]) was 6.57 and the pIC50 (Plasmodium falciparum [6]) was 6.89.

With `CCN(CC)CCCNCCCCCNc1ccnc2cc(Cl)ccc12` the pIC50 (Plasmodium falciparum [1]) was 7.34, the pIC50 (Plasmodium falciparum [2]) was 7.01 and the “Ratio IC50” value (Plasmodium falciparum [3]) was 2.25. The “Ratio IC50” value (Plasmodium falciparum [4]) was 1.42, the pIC50 (Plasmodium falciparum [5]) was 6.99 and the pIC50 (Plasmodium falciparum [6]) was 7.16.

For `CCN(CC)CCCCN(CCCCN(CC)CC)c1ccnc2cc(Cl)ccc12`, the pIC50 (Plasmodium falciparum [1]) was 6.15, the pIC50 (Plasmodium falciparum [2]) was 5.97 and the “Ratio IC50” value (Plasmodium falciparum [3]) was 1.23. For the same compound, the “Ratio IC50” value (Plasmodium falciparum [4]) was 2.05, the pIC50 (Plasmodium falciparum [5]) was 6.05 and the pIC50 (Plasmodium falciparum [6]) was 6.29.

In the case of `CCN(CC)C1CCC(Nc2ccnc3cc(Cl)ccc23)CC1` (centres undefined), the pIC50 (Plasmodium falciparum [1]) was 7.59, the pIC50 (Plasmodium falciparum [2]) was 7.24 and the “Ratio IC50” value (Plasmodium falciparum [3]) was 2.03. For the same compound, the “Ratio IC50” value (Plasmodium falciparum [4]) was 1.8, the pIC50 (Plasmodium falciparum [5]) was 7.29 and the pIC50 (Plasmodium falciparum [6]) was 7.49.

For `CCN(CC)CCCN(CC)CCCCCCNc1ccnc2cc(Cl)ccc12`, the pIC50 (Plasmodium falciparum [1]) was 7.20, the pIC50 (Plasmodium falciparum [2]) was 6.58 and the “Ratio IC50” value (Plasmodium falciparum [3]) was 4.36. For the same compound, the “Ratio IC50” value (Plasmodium falciparum [4]) was 1.5, the pIC50 (Plasmodium falciparum [5]) was 6.56 and the pIC50 (Plasmodium falciparum [6]) was 6.76.

For `CCN(CC)CCCN(CC)CCCNc1ccnc2cc(Cl)ccc12`, the pIC50 (Plasmodium falciparum [1]) was 7.67, the pIC50 (Plasmodium falciparum [2]) was 7.31 and the “Ratio IC50” value (Plasmodium falciparum [3]) was 1.33. For the same compound, the “Ratio IC50” value (Plasmodium falciparum [4]) was 1.78, the pIC50 (Plasmodium falciparum [5]) was 7.55 and the pIC50 (Plasmodium falciparum [6]) was 7.56.

For `CC(C)N(CCCCN(CCCCN(C(C)C)C(C)C)c1ccnc2cc(Cl)ccc12)C(C)C`, the pIC50 (Plasmodium falciparum [1]) was 5.88, the pIC50 (Plasmodium falciparum [2]) was 5.65 and the “Ratio IC50” value (Plasmodium falciparum [3]) was 1.94. The “Ratio IC50” value (Plasmodium falciparum [4]) was 1.47, the pIC50 (Plasmodium falciparum [5]) was 5.59 and the pIC50 (Plasmodium falciparum [6]) was 5.82.

With `CCN(CC)CCCN(CC)CCCCNc1ccnc2cc(Cl)ccc12` the pIC50 (Plasmodium falciparum [1]) was 7.62, the pIC50 (Plasmodium falciparum [2]) was 6.81 and the “Ratio IC50” value (Plasmodium falciparum [3]) was 3.52. For the same compound, the “Ratio IC50” value (Plasmodium falciparum [4]) was 1.78, the pIC50 (Plasmodium falciparum [5]) was 7.07 and the pIC50 (Plasmodium falciparum [6]) was 7.06.

With `CCN(CC)C1CCCC(Nc2ccnc3cc(Cl)ccc23)C1` (centres undefined) the pIC50 (Plasmodium falciparum [1]) was 7.58, the pIC50 (Plasmodium falciparum [2]) was 6.95 and the “Ratio IC50” value (Plasmodium falciparum [3]) was 3.04. For the same compound, the “Ratio IC50” value (Plasmodium falciparum [4]) was 2.78, the pIC50 (Plasmodium falciparum [5]) was 7.10 and the pIC50 (Plasmodium falciparum [6]) was 7.39.

`CCN(CC)CCCN(CC)CCNc1ccnc2cc(Cl)ccc12` gave a pIC50 (Plasmodium falciparum [1]) of 7.56, a pIC50 (Plasmodium falciparum [2]) of 7.28 and a pIC50 (Plasmodium falciparum [5]) of 7.51. For the same compound, the pIC50 (Plasmodium falciparum [6]) was 7.42.

In the case of `CCN(CC)CCCNCCCNc1ccnc2cc(Cl)ccc12`, the pIC50 (Plasmodium falciparum [1]) was 7.56, the pIC50 (Plasmodium falciparum [2]) was 7.13 and the “Ratio IC50” value (Plasmodium falciparum [3]) was 2.06. For the same compound, the “Ratio IC50” value (Plasmodium falciparum [4]) was 1.14, the pIC50 (Plasmodium falciparum [5]) was 7.25 and the pIC50 (Plasmodium falciparum [6]) was 7.19.
